pIC50: −log10 of the molar value. Active and inactive are the calls of the source. The calls are words filed in the database; no cut-off is given here.
Legend:
Format in all cases: cell-based
[1] = test system: HepG2; assay: Inhibition of NF-kappaB-induced COX2 mRNA expression in TNF-alpha-stimulated human HepG2 cells after 1 hr by RT-PCR analysis
How it was run: (§1)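 HepG2 cells stimulated with TNFα alone or with compound at 0.1, 1 and 10 μM; COX-2 and iNOS mRNA measured against β-actin housekeeping control. Mean ± SD (n = 6); significance versus TNFα-stimulated cells by Dunnett's multiple comparison test (p < 0.05, p < 0.01).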

[2] = test system: HepG2; assay: Cytotoxicity against human HepG2 cells by MTT assay
[3] = test system: HepG2; assay: Inhibition of NF-kappaB-induced iNOS mRNA expression in TNF-alpha-stimulated human HepG2 cells after 1 hr by RT-PCR analysis; how it was run: as §1
[4] = Inhibition of TNF-alpha-induced NFkappaB activation in human HepG2 cells after 1 hr by luciferase reporter assay; details: HepG2, 1 h
How it was run: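 HepG2 cells seeded at 1.5 × 10^5 per well, grown 24 h, then transiently transfected with NF-kB-responsive firefly luciferase reporter (minimal CMV promoter, tandem NF-kB response elements). Pretreated 1 h with DMSO vehicle or compound, then 10 ng/mL TNFα for 1 h; cells lysed, luciferin added, luminescence read.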

[5] = test system: HepG2; assay: Inhibition of NF-kappaB-induced COX2 mRNA expression in TNF-alpha-stimulated human HepG2 cells at 0.1 to 10 uM after 1 hr by RT-PCR analysis; how it was run: as §1
[6] = test system: HepG2; assay: Inhibition of NF-kappaB-induced iNOS mRNA expression in TNF-alpha-stimulated human HepG2 cells at 0.1 to 10 uM after 1 hr by RT-PCR analysis; how it was run: as §1

| SMILES | inhibition [1] | Activity [2] | inhibition [3] | pIC50 [4] | inhibition [5] | inhibition [6] |
| --- | --- | --- | --- | --- | --- | --- |
| C[C@@]1(CO)CC[C@]2(C(=O)O)[C@H](O)C[C@]3(C)C(=CC[C@@H]4[C@@]5(C)CCC(=O)[C@@](C)(CO)[C@@H]5CC[C@]43C)[C@@H]2C1 | Dose-dependent effect | Non-toxic | Dose-dependent effect | 5.19 | – | – |
| COC(=O)CC[C@]1(C)[C@H]2CC=C3[C@@H]4C[C@](C)(CO)CC[C@]4(C(=O)O)CC[C@@]3(C)[C@]2(C)CC[C@H]1C(C)(O)CO (some centres not stated) | Dose-dependent effect | Non-toxic | Dose-dependent effect | 5.03 | – | – |
| CC1(C)CC[C@]2(C(=O)O[C@@H]3O[C@H](CO)[C@@H](O)[C@H](O)[C@H]3O)CC[C@]3(C)C(=CC[C@@H]4[C@@]5(C)CC[C@H](O)[C@@](C)(CO)[C@@H]5[C@H](O)C[C@]43C)[C@@H]2C1 | Dose-dependent effect | Non-toxic | Dose-dependent effect | 4.79 | – | – |
| CC(=O)O[C@@H]1[C@@H](OC(C)=O)[C@H](O[C@H]2CC[C@@]3(C)[C@@H](CC[C@]4(C)[C@@H]3CC=C3[C@@H]5CC(C)(C)CC[C@]5(C(=O)O[C@@H]5O[C@H](CO[C@@H]6O[C@H](CO)[C@@H](O[C@@H]7O[C@@H](C)[C@H](O)[C@@H](O)[C@H]7O)[C@H](O)[C@H]6O)[C@@H](O)[C@H](O)[C@H]5O)CC[C@]34C)[C@]2(C)CO)OC[C@@H]1O | Dose-dependent effect | Non-toxic | Dose-dependent effect | 5.05 | – | – |
| CC(=O)O[C@@H]1[C@@H](O)[C@H](O[C@H]2CC[C@@]3(C)[C@@H](CC[C@]4(C)[C@@H]3CC=C3[C@@H]5CC(C)(C)CC[C@]5(C(=O)O[C@@H]5O[C@H](CO[C@@H]6O[C@H](CO)[C@@H](O[C@@H]7O[C@@H](C)[C@H](O)[C@@H](O)[C@H]7O)[C@H](O)[C@H]6O)[C@@H](O)[C@H](O)[C@H]5O)CC[C@]34C)[C@]2(C)CO)OC[C@@H]1OC(C)=O | Dose-dependent effect | Non-toxic | Dose-dependent effect | 5.03 | – | – |
| CC1(C)CC[C@]2(C(=O)O)CC[C@]3(C)C(=CC[C@@H]4[C@@]5(C)CC[C@H](O)[C@@](C)(CO)[C@@H]5[C@H](O)C[C@]43C)[C@@H]2C1 | Dose-dependent effect | Non-toxic | Dose-dependent effect | 5.85 | – | – |
| CC1(C)CC[C@]2(C(=O)O[C@@H]3O[C@H](CO)[C@@H](O)[C@H](O)[C@H]3O)CC[C@]3(C)C(=CC[C@@H]4[C@@]5(C)CC[C@H](O)[C@@](C)(CO)[C@@H]5CC[C@]43C)[C@@H]2C1 | Dose-dependent effect | Non-toxic | Dose-dependent effect | 5.04 | – | – |
| C[C@@H]1O[C@@H](O[C@H]2[C@H](O[C@H]3CC[C@@]4(C)[C@@H](CC[C@]5(C)[C@@H]4CC=C4[C@@H]6CC(C)(C)CC[C@]6(C(=O)O)CC[C@]45C)[C@]3(C)CO)OC[C@H](O)[C@@H]2O)[C@H](O)[C@H](O)[C@H]1O [ALPHA-HEDERIN] | Dose-dependent effect | Non-toxic | Dose-dependent effect | 5.26 | – | – |
| C[C@@H]1O[C@@H](O[C@H]2[C@H](O)[C@@H](O)[C@H](OC[C@H]3O[C@@H](OC(=O)[C@]45CCC(C)(C)C[C@H]4C4=CC[C@@H]6[C@@]7(C)CC[C@H](O[C@@H]8OC[C@H](O)[C@H](O)[C@H]8O)[C@@](C)(CO)[C@@H]7CC[C@@]6(C)[C@]4(C)CC5)[C@H](O)[C@@H](O)[C@@H]3O)O[C@@H]2CO)[C@H](O)[C@H](O)[C@H]1O [CAULOSIDE D] | Dose-dependent effect | Non-toxic | Dose-dependent effect | 5.04 | – | – |
| CC1(C)CC[C@]2(C(=O)O[C@@H]3O[C@H](CO[C@@H]4O[C@H](CO)[C@@H](O)[C@H](O)[C@H]4O)[C@@H](O)[C@H](O)[C@H]3O)CC[C@]3(C)C(=CC[C@@H]4[C@@]5(C)CC[C@H](O)[C@@](C)(CO)[C@@H]5CC[C@]43C)[C@@H]2C1 [DIPSACUSSAPONIN A] | Dose-dependent effect | Non-toxic | Dose-dependent effect | 5.21 | – | – |
| CC1(C)CC[C@]2(C(=O)O)CC[C@]3(C)C(=CC[C@@H]4[C@@]5(C)CC[C@H](O)[C@@](C)(CO)[C@@H]5CC[C@]43C)[C@@H]2C1 [HEDERAGENIN] | – | – | – | < 4.70 | inactive | inactive |
| C[C@@H]1O[C@@H](O[C@H]2[C@H](O[C@H]3CC[C@@]4(C)[C@@H](CC[C@]5(C)[C@@H]4CC=C4[C@@H]6CC(C)(C)CC[C@]6(C(=O)O[C@@H]6O[C@H](CO[C@@H]7O[C@H](CO)[C@@H](O[C@@H]8O[C@@H](C)[C@H](O)[C@@H](O)[C@H]8O)[C@H](O)[C@H]7O)[C@@H](O)[C@H](O)[C@H]6O)CC[C@]45C)[C@]3(C)CO)OC[C@H](O)[C@@H]2O)[C@H](O)[C@H](O)[C@H]1O [KALOPANAXSAPONIN B] | Dose-dependent effect | Non-toxic | Dose-dependent effect | 6.10 | – | – |
| C[C@@H]1O[C@@H](O[C@H]2[C@H](O[C@H]3CC[C@@]4(C)[C@@H](CC[C@]5(C)[C@@H]4CC=C4[C@@H]6CC(C)(C)CC[C@]6(C(=O)O[C@@H]6O[C@H](CO[C@@H]7O[C@H](CO)[C@@H](O[C@@H]8O[C@@H](C)[C@H](O)[C@@H](O)[C@H]8O)[C@H](O)[C@H]7O)[C@@H](O)[C@H](O)[C@H]6O)CC[C@]45C)[C@]3(C)CO)OC[C@H](O)[C@@H]2O[C@@H]2O[C@H](CO)[C@@H](O)[C@H](O)[C@H]2O)[C@H](O)[C@H](O)[C@H]1O [KALOPANAXSAPONIN C] | Dose-dependent effect | Non-toxic | Dose-dependent effect | 5.41 | – | – |
| C[C@@]1(CO)CC[C@]2(C(=O)O)CC[C@]3(C)C(=CC[C@@H]4[C@@]5(C)CC[C@H](O)[C@@](C)(CO)[C@@H]5CC[C@]43C)[C@@H]2C1 [NIPPONOGENIN E] | – | – | – | < 4.70 | – | – |
| C[C@@H]1O[C@@H](O[C@H]2[C@H](O)[C@@H](O)[C@H](OC[C@H]3O[C@@H](OC(=O)[C@]45CCC(C)(C)C[C@H]4C4=CC[C@@H]6[C@@]7(C)CC[C@H](O[C@@H]8OC[C@H](O)[C@H](O)[C@H]8O[C@@H]8O[C@@H](C)[C@H](O)[C@@H](O[C@@H]9OC[C@@H](O)[C@H](O)[C@H]9O)[C@H]8O)[C@@](C)(CO)[C@@H]7CC[C@@]6(C)[C@]4(C)CC5)[C@H](O)[C@@H](O)[C@@H]3O)O[C@@H]2CO)[C@H](O)[C@H](O)[C@H]1O [SIEBOLDIANOSIDE A] | Dose-dependent effect | Non-toxic | Dose-dependent effect | 6.22 | – | – |
| O=C(O)c1cc(/N=N/c2ccc(S(=O)(=O)Nc3ccccn3)cc2)ccc1O [SULFASALAZINE] | – | – | – | 6.05 | – | – |

From ChEMBL document CHEMBL1909563, “Anti-inflammatory triterpenoid saponins from the stem bark of Kalopanax pictus” (J Nat Prod, 2011)
